# Source: PubChem BioAssay
# Shown are actives, neighbours in structure and some others; about 1% of the full set was active somewhere.
# MT stabilize HCS: microtubule stabilization, imaging screen. HeLa tubulin immunostaining HCS, 24 h; share of cells brighter than vehicle mean+2SD. % tubulin-high responders, % at 10 µM. AID 2205. 200,000 compounds, 0.83% hits;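 active = plate Z-score above 3 for both tubulin-high and condensed-nucleus cell shares, with cell loss under 80%, at 10 µM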;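 note: anti alpha tubulin signal scored within the nucleus-defined area of each cell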
# ABCB1 inh: blocks JC-1 efflux by human ABCB1 transporter. P08183. CCRF-Adr cells, flow cytometry. inhibition, % at 6.6 µM. 190,000 compounds, 0.067% hits. AID 1326; in the data active = inhibition above about 40%;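 note: 0% = vehicle and 100% = reference inhibitor; higher value means more JC-1 retained so stronger ABCB1 efflux block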
# bCat nuc transl: beta-catenin nuclear translocation modulation; HeLa beta-catenin nuclear translocation, immunofluorescence imaging; nuclear translocation activity, % at 5 µM; 190,000 compounds, 0.3% hits;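 active = nuclear translocation activity above 50% at 5 µM, with a well cell count of 50 or more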;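 note: per-cell ratio of nuclear to cytoplasmic median beta-catenin stain intensity; plate controls were DMSO negative control for no effect and GSK-3 inhibitor IX positive control for full effect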
#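 Signal – beta-catenin immunofluorescence imaging with DAPI · Test system – human HeLa cell line · Dosing – 5 µM primary single dose, 0.1% DMSO, 0.02–20 µM confirmation series · Measure – % activation, nuclear-to-cytoplasmic median beta-catenin signal ratio per cell · Incubation – 24 h compound exposure at 37°C, 5% CO2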
# PKD1 inh: inhibitors of human PKD1 kinase; PKD1 kinase fluorescence polarization assay; Q15139; 200,000 compounds, 0.056% hits; inhibition, % (concentration not given with the values); in the data active = inhibition above about 50%
# ABCG2 inh: blocks JC-1 efflux by human ABCG2 transporter; Q9UNQ0; IgMXP3 cells, flow cytometry; inhibition, % at 6.6 µM; 190,000 compounds, 0.1% hits; AID 1325;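 active = inhibition above 80%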;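 note: 0% = DMSO and 100% = nicardipine control wells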
# Target sequence (Q9UNQ0 whole entry, looked up): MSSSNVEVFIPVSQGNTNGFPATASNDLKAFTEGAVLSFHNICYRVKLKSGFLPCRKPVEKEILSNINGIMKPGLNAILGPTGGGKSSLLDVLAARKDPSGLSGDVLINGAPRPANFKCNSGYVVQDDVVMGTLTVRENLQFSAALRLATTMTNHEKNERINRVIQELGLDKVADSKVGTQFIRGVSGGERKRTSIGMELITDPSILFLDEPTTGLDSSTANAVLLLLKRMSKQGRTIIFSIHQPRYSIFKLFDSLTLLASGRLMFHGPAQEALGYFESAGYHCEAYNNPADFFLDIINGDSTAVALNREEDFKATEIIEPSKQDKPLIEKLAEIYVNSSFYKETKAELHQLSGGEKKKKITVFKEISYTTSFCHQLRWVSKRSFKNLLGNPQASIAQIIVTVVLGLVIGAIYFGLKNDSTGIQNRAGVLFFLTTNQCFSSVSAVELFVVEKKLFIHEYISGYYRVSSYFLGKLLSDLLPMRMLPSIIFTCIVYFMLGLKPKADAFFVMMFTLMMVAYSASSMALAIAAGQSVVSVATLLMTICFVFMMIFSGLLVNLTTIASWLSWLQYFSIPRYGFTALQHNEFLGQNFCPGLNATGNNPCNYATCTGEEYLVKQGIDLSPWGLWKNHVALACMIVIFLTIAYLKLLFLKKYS
#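 Incubation: cells with compound and JC-1, 10 min at 25 °C, rotating, no wash / Test system: IgMXP3 (ABCG2) plus far-red-tagged CCRF-Adr (ABCB1) cells / Compound dosing: one concentration, 6.6 µM final / Also added: JC-1 fluorescent substrate / Evaluation: efflux inhibition in percent versus controls / Detection: flow cytometry, 530 nm JC-1 signal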
# An asterisk follows results filed as active; / = not tested or not shown; + = active, no number.
SMILES,MT stabilize HCS,ABCB1 inh,bCat nuc transl,PKD1 inh,ABCG2 inh
CCOC(=O)C1=C(C)NC(C)=C(C(=O)OC)C1c1cccc([N+](=O)[O-])c1 (configuration not stated),3.8,1.3,-0.9,-5.9,8.9
COc1ccccc1C(=O)N/C(=C/c1cccc([N+](=O)[O-])c1)C(=O)Nc1cccc(C(=O)O)c1,1.8,1.0,-2.7,-5.3,11.4
CCN(CC)c1ccc2cc(-c3nc4ccccc4n3C)c(=O)oc2c1,29.2*,0.5,65.6*,16.2,0.3
O=c1c2c3c(sc2nc(NCCO)n1CCc1ccccc1)CCCCC3,19.2*,0.7,31.6,1.3,3.2
CSc1nc2ccccc2cc1/C=C(\C#N)c1ccccc1,36.5*,0.3,1.0,-2.6,1.2
CCc1ccc(C2=CC(c3cc(Br)ccc3F)n3ncnc3N2)cc1 (configuration not stated),29.8*,0.3,1.8,2.3,0.8
Cc1ccc(CN2CCN(CCCn3cccn3)CC2CCO)cc1 (configuration not stated),2.4,-0.1,0.3,-0.1,2.6
COc1ccccc1N1CCN(C(=O)c2ccoc2C)CC1,5.2,1.4,-2.2,-9.4,14.8
COC(=O)CNC(=O)COC(=O)Cc1ccc(Cl)cc1,3.2,0.6,-1.8,-3.4,0.2
Cc1cc(C)cc(C(=O)N2CC(=O)Nc3ccccc32)c1,28.0*,-0.7,153.9*,-6.0,-4.5
N#CC1=C(N)OC2=C(CCc3ccccc32)C1c1ccccc1Cl (configuration not stated),17.5*,0.1,11.7,-2.7,-3.5
O=C(c1cccc([N+](=O)[O-])c1)N1CCN(c2cccc(Cl)c2)CC1,26.7*,0.7,14.4,-6.7,7.5
CN1C(=O)c2ccc(NC(=S)NC(=O)C(C)(C)C)cc2C1=O,7.3,0.9,-1.0,-2.1,40.9
CCn1cc(C(=O)O)c(=O)c2cc(OC)ccc21,4.0,0.6,-0.4,-13.2,6.5
CCOC(=O)c1[nH]c2ccc(OC)cc2c1NC(=S)N1CCN(C(=O)OCC)CC1,3.3,0.3,-0.4,-1.2,3.3
CCN(CC)S(=O)(=O)c1ccc(Cl)c(NC(=O)COC(=O)c2cccn2C)c1,18.0*,1.2,-1.0,7.7,12.2
COC(=O)c1cc(C(=O)N2CCOCC2)cc([N+](=O)[O-])c1,2.3,0.0,0.5,0.6,0.1
COc1ccc(CNC(=O)CSc2nc(-c3ccccc3)cc(-c3cccs3)c2C#N)cc1,0.8,0.8,/,-5.7,38.7
CC(C)(C)c1ccc(C(=O)N/N=C/c2ccc(OCCCF)cc2)cc1,1.5,0.1,5.4,-0.9,0.4
O=C1NC2c3ccccc3C(=O)N2c2c1cnn2-c1ccccc1 (configuration not stated),11.3*,1.3,-2.5,-13.7,45.4
CCOc1ccc(/C=N/NC(=O)c2c(C)n(C)c3ccc(OC)cc23)cc1,16.6*,1.1,1.6,-4.5,2.9
CC(=O)NCc1ccc(S(=O)(=O)NC(C(=O)O)C(C)C)cc1 (configuration not stated),3.0,0.7,-4.3,-1.6,1.1
COc1cccc(C(=O)Nc2ncc3c(n2)CC(c2ccc(OC)cc2OC)CC3=O)c1 (configuration not stated),67.0,0.7,72.6*,5.9,3.2
CSc1ccc(/C=N/NC(=O)c2ccc(C)c(C)c2)cc1,23.9*,-0.4,1.1,1.3,-2.6
CCN(CC)c1ccc2cc(-c3nc(-c4ccc(OC)cc4)cs3)c(=O)oc2c1,5.2,+,-4.3,-38.4,+
SMILES,MT stabilize HCS,ABCB1 inh,bCat nuc transl,PKD1 inh,ABCG2 inh
CN(NC(=O)c1ccc(Cl)cc1)c1nc(-c2ccccc2)nnc1C(F)(F)F,2.2,-0.5,-0.3,-1.2,-1.9
CCN1CCCC1CNC(=O)C(=O)NCCc1ccc(OC)c(OC)c1 (configuration not stated),4.2,0.5,2.1,3.3,1.0
O=C(NCc1cccs1)C1CCN(c2ccc(S(=O)(=O)N3CCOCC3)cc2Cl)CC1,27.3*,0.8,106.1*,-11.4,1.4
COc1cc(C2Nc3cccc4cccc(c34)N2)cc(OC)c1OC(C)=O,16.1*,-0.2,-1.1,0.9,-0.6
COc1ccc(NC(=O)c2cccc(Oc3ccc([N+](=O)[O-])cc3Cl)c2)cc1,8.3,0.7,92.6*,2.2,2.1
CCOC(=O)c1c(C)nc2sc(C(=O)Nc3ccc(C(C)=O)cc3)c(N)c2c1-c1ccc(OC)cc1,30.8,1.7,15.4,0.7,27.1
Cc1noc(C)c1CSc1nc2ccccc2c(=O)n1-c1ccccc1,42.4*,0.5,28.8,-11.2,0.7
O=C(CNC(=O)c1ccc2c(c1)OCO2)N/N=C(Br)/C=C/c1ccccc1,19.3*,-1.2,-0.6,-4.5,-12.1
O=S(=O)(c1ccc(Nc2ccc(-c3ccc4c(c3)OCCO4)nn2)cc1)N1CCCC1,12.1*,-0.4,/,-6.5,-0.5
COc1ccc(-c2n[nH]c(C(F)(F)F)c2-c2cc3ccccc3o2)c(O)c1,30.2*,0.1,93.7*,-3.5,0.2
COC(=O)c1ccc(C)c(NS(=O)(=O)c2ccc3c(c2)OCCO3)c1,21.0*,0.5,7.0,-8.0,2.4
O=C(Nc1ccccc1)N1CCC(c2nc(-c3ccc(S(=O)(=O)N4CCOCC4)cc3)no2)CC1,26.2*,0.2,-2.4,-5.5,1.0
O=C(CSc1ccc2ccccc2c1)Nc1ccncc1,2.6,0.2,-0.7,-10.4,7.7
CC(C)c1ccc(N(C(=O)C(F)(F)F)C(C(=O)NC2CCCCC2)c2ccncc2)cc1 (configuration not stated),4.6,0.5,-1.4,-9.5,0.4
O=C(N/N=C/c1ccc(Cl)cc1)c1cc2c(s1)-c1ccccc1CC2,34.6*,-0.4,-2.6,-18.1,-1.7
O=C(CSc1ccncc1)Nc1ccc2ccccc2c1,2.7,-0.2,-0.4,71.1*,-0.5
Cc1ccsc1C(=O)N1CC(=O)Nc2ccccc21,21.4,0.3,0.3,4.5,1.0
COc1cc(/C=c2\sc3nc(-c4ccncc4)nn3c2=O)ccc1OC(C)=O,4.7,-0.6,1.9,2.1,36.2
O=C1c2cccc(OCC(=O)N3CCCc4ccccc43)c2CCN1Cc1cccnc1,4.6,5.9,0.2,3.4,24.7
CC1(C)CC2(CC(c3ccccc3)c3ccc(O)cc3O2)NC(=S)N1 (configuration not stated),2.3,0.0,-1.0,-5.7,1.2
CCCC1CCc2c(sc(NC(=O)OCC)c2C#N)C1 (configuration not stated),51.9*,0.4,-0.1,-7.5,8.1
O=S(=O)(NC1=NCCCCC1)c1ccccc1Cl,/,/,1.1,/,/
COc1ccc(-c2cc(C(F)F)n3ncc(C(=O)N4CCc5ccccc54)c3n2)cc1,25.6*,-0.9,6.2,-5.7,-2.5
C=COCCNC(=S)N1CCOCCOCCN(C(=S)NCCOC=C)CCOCCOCC1,2.2,-0.5,-0.9,-2.5,1.0
O=C(O)c1cccc(-c2ccc(/C=N/n3cnc4sc5c(c4c3=O)CCCC5)o2)c1,/,/,-0.2,/,/
